Laboratory results from article PMC3320048 (Angiogenesis, 2011).
Where a SMILES comes first, the peptide text is derived from it. Bridges are numbered along the chain shown (N, C = ends). Where no end group is shown, it is not given here.

Key:
[1] = tested on: proliferating HUVEC; experiment: Cytotoxicity assay; format: cell-based
[2] = tested on: neonatal human dermal fibroblasts (NHDF); experiment: LDH release in fibroblasts; format: cell-based; conditions: 150 μg/ml, 24 hours, 37°C
How it was run: (§1)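 Cells were grown at 37°C in humidified 5% CO2 and treated at about 50% confluence. Test compound (2 mg/ml stock in H2O) was added at 150 μg/ml in 2% FBS for 24 h at 37°C. LDH release was read with a commercial kit and normalised to background death in untreated cells. 0.1% (v/v) Triton X-100 defined maximal release.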

[3] = tested on: human bladder epithelial cells (HBEC); experiment: LDH release in epithelial cells; format: cell-based; conditions: 150 μg/ml, 24 hours, 37°C
How it was run: as §1

[4] = biological target: CLIC1 (Homo sapiens, UniProt O00299); experiment: Saturation binding assay
How it was run: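 Copper-coated microtiter wells were coated with 2 μg/ml purified His-tagged human CLIC1. Wells were incubated 1 h at room temperature with varying concentrations of carboxyfluorescein-labelled peptide in TBS with 200 mM n-octyl-β-D-glucoside and 1 mM CaCl2. After TBS washes, fluorescence was read at ex 485/em 520. Signal from His-tagged nucleolin-coated wells was subtracted as non-specific binding. Kd was derived from the binding curves.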

[5] = tested on: DU145 subcutaneous xenografts; experiment: DU145 tumor treatment study; format: in vivo, mice; conditions: 300 μg i.p. 3x/week
How it was run: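 Male athymic nude mice carried 2-week-old subcutaneous DU145 flank xenografts averaging 40 mm3 at the start. They received carrier or test compound (300 μg) intraperitoneally three times per week. Tumour volume was measured with calipers at each treatment time point, and mice were weighed on day 15. Groups were compared by unpaired two-tailed t test or one-way ANOVA with Tukey post hoc test.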

[6] = tested on: HUVEC; experiment: Flow cytometry assay of CLIC1 cell surface expression in suspended HUVEC; format: cell-based, human; conditions: peptide 300 μM
[7] = tested on: HUVEC; experiment: Western blot of cytosolic fractions for LC3 and cathepsins; format: cell-based, human
How it was run: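 Cytosolic fractions came from treated HUVEC using a subcellular fractionation kit. Proteins were resolved by SDS-PAGE, blotted to PVDF and checked for equal loading with 0.05% Ponceau S. Blots were blocked in 5% milk or BSA, probed overnight at 4°C for cathepsin C, cathepsin D and LC3B, and detected by peroxidase secondary antibodies with ECL. Lysosomes were labelled with 100 nM LysoTracker Red for 1 h before paraformaldehyde fixation.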

[8] = tested on: fibronectin; conditions: cited from earlier work
[9] = tested on: fibrinogen; conditions: cited from earlier work

With CC[C@H](C)[C@@H]1NC(=O)[C@H](CC(C)C)NC(=O)CNC(=O)[C@@H](N)CSSC[C@@H](C(=O)O)NC(=O)[C@H](CCC(=O)O)NC(=O)[C@H](CC(N)=O)NC(=O)[C@H](CCCCN)NC(=O)[C@H](CCC(N)=O)NC(=O)[C@H]([C@@H](C)CC)NC1=O [CLT1] (H-CGLIIQKNEC-OH; disulfide 1-10) the “CLT1-induced cytotoxicity at 4°C” value ([1]; HUVEC cultured at 4°C versus 37°C, 150 μg/ml, 24 hours, LDH release) was “protected endothelial cells from CLT1-induced cytotoxicity”, the “cytotoxicity of CLT1 after CLIC1 knockdown” value ([1]; HUVEC, CLIC1 siRNA versus control siRNA, 24 hours, LDH release) was “significantly reduced” and the “earliest time at which cytotoxicity was detected” value ([1]; HUVEC, LDH release over time) was 3.5 h. For the same molecule, the “cytotoxicity in fibroblasts (LDH release)” value [2] was “little effect”, the “cytotoxicity in epithelial cells (LDH release)” value [3] was “little effect” and the Kd [4] was 10.2 µM. For the same molecule, the “body weight of the mice” value ([5]; day 15 of the treatment study) was “remained unchanged”.

In the case of “CNAGESSKNC (disulfide 1-10 (inferred)) [CLT2, reference compound]”, the “tumor growth (tumor volume)” value ([5]; DU145 xenografts, n=12/treatment group) is reported as “no anti-angiogenic or anti-tumor effects”.

With GRADSP the “effect on CLIC1 cell surface localization induced by CLT1-fibronectin co-aggregates” value [6] was “not by an inactive peptide”.

In the case of “CGLKIQKNEC (disulfide 1-10 (inferred)) [CLT1-IK1]”, the “LC3-II conversion (autophagy marker)” value ([7]; HUVEC cytosolic fractions, 7 hours, 7.5–75 μg/ml, immunoblot) is reported as “did not induce” and the “lysosome dysfunction (cathepsin C and D leakage, lysotracker)” value ([7]; HUVEC, 75 μg/ml 24 hours immunoblot, 10 μg/ml fluorescein-conjugated peptide, lysotracker) is reported as “did not induce”.

With GRGDSP [reference compound] the “effect on cytotoxic function of CLT1” value ([1]; HUVEC, peptide 300 μM, 24 hours, LDH release) was “inhibited the cytotoxic function of CLT1” and the “effect on CLIC1 cell surface localization induced by CLT1-fibronectin co-aggregates” value [6] was “partially inhibited”.

With CO/C1=C\C(C)=C\[C@@H](C)[C@@H](O)[C@@H](C)C/C(C)=C/C=C/[C@H](OC)[C@@H]([C@@H](C)[C@@H](O)[C@H](C)[C@@]2(O)C[C@@H](O)[C@H](C)[C@@H](C(C)C)O2)OC1=O [bafilomycin A1, reference compound] the “effect of pretreatment on CLT1 cytotoxicity (LDH release)” value ([1]; HUVEC, 20 nM bafilomycin A1 for 1 hour prior to CLT1 25 μg/ml for 24 hours) was “ameliorated cytotoxicity of CLT1”.

In the case of anginex, the “aggregate formation when mixed with fibronectin” value [8] is listed as “form large insoluble aggregates” and the “aggregate formation when mixed with fibrinogen” value [9] is listed as “form large insoluble aggregates”.
